Experimental data collected from several papers.
Target: Aurora kinase C (AURKC, Homo sapiens, UniProt Q9UQB9)
One construct used (Q9UQB9 1-309): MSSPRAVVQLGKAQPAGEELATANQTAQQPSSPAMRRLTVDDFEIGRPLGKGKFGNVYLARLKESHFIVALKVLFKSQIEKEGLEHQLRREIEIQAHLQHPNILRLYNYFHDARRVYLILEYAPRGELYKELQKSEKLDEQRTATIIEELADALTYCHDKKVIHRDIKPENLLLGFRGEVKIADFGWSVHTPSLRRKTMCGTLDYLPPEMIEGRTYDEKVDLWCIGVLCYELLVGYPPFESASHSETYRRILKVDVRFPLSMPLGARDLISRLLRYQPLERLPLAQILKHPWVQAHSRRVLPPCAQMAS

Nc1ncc(-c2nc(N3CCOCC3)nc(N3CCOCC3)n2)c(C(F)F)n1
remaining binding (binding; competition with immobilised ligand; 10 µM): 91%

O=c1[nH]c2ccccc2n1C1CCN(Cc2ccc(-c3[nH]c4cc5ncnc5cc4nc3-c3ccccc3)cc2)CC1
remaining signal (cell-free assay; 0.5 µM): 96%

N#CC1(c2ccccn2)CCN(Cc2cc(C(=O)O)c(=O)n3ccccc23)CC1
remaining binding (cell-free assay; competition with immobilised ligand; 1 µM): 94%

Cn1cc(-c2cccc(N3CCc4c(sc5c4CC(C)(C)C5)C3=O)c2CO)cc(Nc2ccncn2)c1=O
inhibition (enzyme activity; inhibitor; 1 µM): 5%

C#Cc1n[nH]c2c(-c3cn(C(C)c4ccccn4)c(=O)[nH]c3=O)cc(F)cc12 (stereo not shown)
inhibition (enzyme activity; inhibitor; 1 µM): 1.7%

Cn1cc(-c2cc(F)cc(N3CCn4c(cc5c4CCCC5)C3=O)c2CO)cc(Nc2ccc(N3CCN(C4COC4)CC3)cn2)c1=O
inhibition (enzyme activity; inhibitor; 0.1 µM): 5%

CC(C)(C)c1cc(C=C(C#N)C#N)cc(Br)c1O
remaining activity (enzyme activity; inhibitor; 0.5 µM): 87.6%

Cn1cncc1[C@](O)(COc1ccc(C#N)cc1-c1ccc(OC(F)(F)F)cc1)c1ccc(C#N)cc1
remaining binding (cell-free assay; competition with immobilised ligand; 1 µM): 100%

COc1ncccc1-c1cnn2ccc(N3CCN(C(=O)OC(C)C)CC3)nc12
remaining binding (binding; competition with immobilised ligand; 1 µM): 56%

COc1cc(Nc2ncc(F)c(Nc3ccc4c(n3)NC(=O)C(C)(C)O4)n2)cc(OC)c1OC
inhibition (binding; competition with immobilised ligand; 10 µM): 95%
